Activity calls are given as the source filed them. The rule behind the calls is not given here.
Legend:
[1] = tested on: Human immunodeficiency virus 1; assay: Antiviral activity against HIV1 3B laboratory isolate assessed as inhibition of virus-induced cytopathogenicity by MTT assay; format: functional, organism-based; details: Human immunodeficiency virus 1, 3B
How it was run: (§1)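 Infection of PM1/CCR5 cells; tropism/subtype of each strain: IIIB X4 Sub B, 89.6 dual Sub B, KYAG and fTOI R5 Sub B (primary isolates). Viability read by MTT. […] Means of at least three experiments; tested up to 100 uM.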

[2] = tested on: Human immunodeficiency virus 1; assay: Antiviral activity against HIV1 89.6 laboratory isolate assessed as inhibition of virus-induced cytopathogenicity by MTT assay; format: functional, organism-based; details: Human immunodeficiency virus 1, isolate 89.6; how it was run: as §1
[3] = tested on: Human immunodeficiency virus 1; assay: Antiviral activity against HIV1 fTOI primary isolate assessed as inhibition of virus-induced cytopathogenicity by MTT assay; format: functional, organism-based; details: Human immunodeficiency virus 1, fTOI; how it was run: as §1
[4] = tested on: Human immunodeficiency virus 1; assay: Antiviral activity against HIV1 KYAG primary isolate assessed as inhibition of virus-induced cytopathogenicity by MTT assay; format: functional, organism-based; details: Human immunodeficiency virus 1, KYAG; how it was run: as §1
[5] = tested on: PM1; assay: Inhibition of gp120 binding to CD4 in HIV1 JR-FL infected human PM1 cells assessed as binding of anti-envelope CD4-induced monoclonal antibody 4C11 to envelope expressing cell surface at 100 uM pretreated 15 mins before 4C11 addition by FACS analysis; format: cell-based; details: Human immunodeficiency virus 1
How it was run: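 PM1 cells chronically infected with JR-FL (R5, Sub B) preincubated 15 min with compound at 100 uM (sCD4 11 nM as reference), then anti-HIV-1 mAb 4C11 at 4 °C for 15 min. After PBS wash, stained with FITC goat anti-human IgG; flow cytometry on gated PM1 cells, anti-CD19 control antibody; read as 4C11 mean fluorescence intensity. Minimum two independent experiments.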

[6] = Cytotoxicity against mock-infected CCR5 expressing human PM1 cells by MTT assay; format: cell-based
[7] = Inhibition of HIV1 gp120 binding to CD4; design: species or system Human immunodeficiency virus 1

Kd [7] [µM]	SMILES	IC50 [1] [µM]	IC50 [2] [µM]	IC50 [3] [µM]	IC50 [4] [µM]	Activity [5]	CC50 [6] [µM]
–	Cc1ccc(NC(=O)C(=O)NC2CC(C)(C)NC(C)(C)C2)cc1	23	41	16	51	Active	–
–	COc1ccc(NC(=O)C(=O)NC2CC(C)(C)NC(C)(C)C2)cc1	> 100	> 100	–	> 100	–	340
–	CC1(C)CC(NC(=O)C(=O)Nc2ccc(C(F)(F)F)cc2)CC(C)(C)N1	–	27	–	–	–	72
–	CC1(C)CC(NC(=O)C(=O)Nc2ccccc2)CC(C)(C)N1	> 100	> 100	81	> 100	inactive	350
2.2	CC1(C)CC(NC(=O)C(=O)Nc2ccc(Br)cc2)CC(C)(C)N1	4	9	–	–	–	150
–	CC1(C)CC(NC(=O)C(=O)Nc2ccc(Cl)cc2)CC(C)(C)N1	8	10	5	> 30	Active	170
–	CC1(C)CC(NC(=O)C(=O)Nc2ccc([N+](=O)[O-])cc2)CC(C)(C)N1	–	42	–	–	–	230
–	CC1(C)CC(NC(=O)C(=O)Nc2ccc(F)cc2)CC(C)(C)N1	61	81	–	> 100	–	320

Source: ChEMBL document CHEMBL1153139, “CD4 mimics targeting the mechanism of HIV entry” (Bioorg Med Chem Lett, 2010)
